Measured values published in article PMC3920952 (Cell Death & Disease, 2013).

What was measured:
[1] = system: Jurkat cells; assay: ATP-based cell viability assay
Outline: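 Jurkat cells (RPMI, 10% FBS, 1.5 mmol/l L-glutamine) seeded in half-surface 96-well plates. Treated overnight/18 h with test peptide, TAT-only peptide or vehicle under low serum (0.5–5% FBS). Single-concentration runs used 15 μM. ATP measured by CellTiter-Glo luminescence and expressed as % of vehicle-treated control. Single-concentration values are mean ± S.D. of four independent experiments.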

[2] = system: Jurkat cells; assay: Trypan blue exclusion assay; assay type: cell-based
Outline: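 Jurkat cells cultured in 96-well plates and treated with TAT or test peptide overnight (10–15 μM range). In the caspase-inhibitor arm, cells were preincubated 30 min with zVAD-fmk or vehicle, then treated 17 h (TAT 10 μM). Suspended cells were mixed 1:1 with 0.4% Trypan blue, and viable cells were counted on a TC10 automated counter.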

[3] = Tolerability in xenograft-bearing mice; assay type: in vivo, nu/nu mice; details: mice treated for 18 days, 2.0 and 8.0 mg/kg daily i.p.
Outline: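 HCT116 cells (1×10^6) injected s.c. into the right flank of 7–8-week-old female nu/nu mice. After 1 week, mice were randomized into four groups of eight. Groups received daily i.p. test peptide (2.0 or 8.0 mg/kg) or TAT (1.3 or 5.3 mg/kg) for 18 days. Body weight was monitored. Liver, brain, heart, lung and spleen sections were assessed by H&E staining.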

[4] = system: Jurkat cells; assay: Cell death by propidium iodide staining and flow cytometry; assay type: cell-based; details: 15 μM, 18 h, 0.5% FBS; mean of three independent experiments
Outline: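 Cells seeded at 4×10^5/ml in medium with 0.5% FBS and exposed for 18 h to TAT-fused truncated test peptides (15 μM) or TAT alone. Cells were washed in PBS and resuspended in PI solution (50 μg/ml PI, 0.1% sodium citrate, 0.1% Triton X-100). Flow cytometry gave the sub-G1 fraction. Mean ± S.D. of three independent experiments; two-tailed Student's t-test versus TAT.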

[5] = system: K562 cells; assay: Trypan blue exclusion assay; assay type: cell-based; details: 20 μM, 15-min treatment
Outline: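 K562 cells were exposed to 20 μM test peptide or TAT in medium with 0.5% FBS, either over a time course (minutes) or for 18 h. Cells in suspension were mixed 1:1 with 0.4% Trypan blue. Viable (dye-negative) cells were counted on an automated cell counter. Values are mean ± S.D.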

[6] = Particle size by dynamic light scattering; assay type: physicochemical; details: PBS pH 7.4, 25 °C
Outline: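 Test peptide at 60 μM in PBS, pH 7.4, at 25 °C was filtered and degassed, then scanned in a 1-mm path quartz cuvette. 90° light scattering was recorded for 3 min. Particle radius was derived by CONTIN analysis of the DLS data.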

## FALFCTSW [scrambled killerFLIP-E]
[1]; 18 h, comparison with scrambled variant (Figure 4c), concentration not given
  relative ATP levels compared with vehicle-treated cells: 12.7%

## YGRKKRRQRRRREADFFWSLCTADMS [killerFLIP]
[1]; overnight treatment, various concentrations, low serum (0.5–5% FBS)
  effect on cell viability (relative ATP levels): concentration-dependent decrease in cell viability
[2]; 10–15 μM, overnight
  cell death, share of Jurkat cells (Trypan blue exclusion): ~50%
[3]
  tolerability: generally well tolerated

## CTADMS [killerFLIP-C]
[4]
  cell death (PI staining): 14.6%

## YGRKKRRQRRR [TAT, reference compound]
[2]; 10 μM TAT, 17 h, no zVAD-fmk
  cells excluding Trypan blue: 78%
[2]; 10 μM, 17 h
  cell death (Trypan blue exclusion): did not induce cell death
[2]; 20 μM, 15-min treatment
  Trypan blue-negative cells: 75.2%
[5]
  Trypan blue-negative cells: 83%
[6]
  self-assembly into micelles in aqueous solution (DLS): does not

B1: HGS-ETR2: agonistic anti-TRAIL-R2 antibody used as a positive control for apoptotic cell death (antibody, chains of the INN, looked up, V domains shown)
VH: EVQLVQSGGGVERPGGSLRLSCAASGFTFDDYGMSWVRQAPGKGLEWVSGINWNGGSTGYADSVKGRVTISRDNAKNSLYLQMNSLRAEDTAVYYCAKILGAGRGWYFDLWGKGTTVTVSS
VL: SSELTQDPAVSVALGQTVRITCQGDSLRSYYASWYQQKPGQAPVLVIYGKNNRPSGIPDRFSGSSSGNTASLTITGAQAEDEADYYCNSRDSSGNHVVFGGGTKLTVL
[2]; HGS-ETR2 1 μg/ml, 17 h, after 30 min pre-treatment with 20 μM zVAD-fmk
  Trypan blue-negative cells: 70%
[2]; HGS-ETR2 1 μg/ml, 17 h, no zVAD-fmk
  Trypan blue-negative cells: 11%
